For data set [1], the system named is nitric oxide (NO) production in RAW 264.7 stimulated by LPS. Briefly: Nitric oxide inhibition in RAW 264.7 induced by LPS. It counts as cell-based. Particulars: Mus musculus, RAW264.7, 24 h, read-out: no. inhibition %. In short, it runs like this: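 Mouse RAW 264.7 cells at 1 × 10^6 cells/mL were treated with test compound at 10 μM or L-NAME at 250 μM. After 1 h, 1 μg/mL LPS was added for 24 h. Supernatant nitrite was measured with Griess reagent at 540 nm against a standard curve run alongside the samples.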

The nature of data set [2]: MTT cytotoxicity assay on RAW 264.7. It counts as cell-based. Particulars: mouse, RAW 264.7 cells. In short, it runs like this:
(§1)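 Cells were maintained in DMEM with 10% FBS and 1% pen-strep at 37 °C, 5% CO2, to 80% confluence. They were seeded in 96-well plates and exposed to test compound at 25 μM for 24 h. Viability was determined by MTT and given as % viability, mean ± SD of two independent experiments.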
On the technique in general: Formazan colour is commonly taken as a measure of viable cells.

Data set [3] in a line: MTT cytotoxicity assay on HepG2. It counts as cell-based. The following applies: human, HepG2 cells. The method in brief: as §1
For data set [4], the system named is pin-1. Particulars: read-out: IC50 (pin-1); cited from earlier work.
Data set [5] concerns HepG2. Particulars: dose of 100 μM; cited from earlier work.

SMILES strings stand for the structures.

The term inhibition denotes the share of the control response that was lost under treatment. `COC(=O)[C@@H](N)CCCNC(N)=N[N+](=O)[O-]` [L-NAME, L-NG-nitro arginine methyl ester]: in data set [1], the inhibition at 250 µM was determined as 84.76 ± 0.4%.
By viability is commonly meant a read-out of living cells in per cent, often relative to untreated cells. Usually IC50 stands for the point on the concentration scale where inhibition reaches its midpoint. Turning to `CC(=O)O[C@@H]1CC[C@@]2(C)[C@@H](CC[C@]3(C)[C@@H]2C(=O)C=C2[C@@H]4[C@@H](C)[C@H](C)CC[C@]4(C)CC[C@]23C)[C@@]1(C)C(=O)O` [compound 1, 3-acetyl-11-keto-β-boswellic acid], the values for the viability at 24 h, 25 µM in data set [2] and in data set [3] were 92 ± 1.2% and 86 ± 2.6%, respectively. In addition, the inhibition at 10 µM in data set [1] turned out to be 74 ± 0.1%. Further, in data set [4], the IC50 was 50 µM.
Regarding `Cc1ccc(C(C)C)c(O)c1` [thymol], the “effect on APAP hepatotoxicity in HepG2” value in data set [5] is “ameliorated APAP hepatotoxicity”.
